According to paper PMC4703045 (Chemistry & biology, 2015):

Columns and labels:
[1] = system: PKG Iβ; experiment: PKG Iβ kinase activation assay; assay type: biochemical; settings: Ni-IMAC-purified PKG Iβ, over basal activity (Figure S1B)
[2] = system: KCa1.1 channel; experiment: KCa1.1 channel open probability; assay type: biochemical, rat; settings: 500 nM Ca2+
Method in brief: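 Inside-out patches excised from enzymatically dispersed cerebral artery smooth muscle cells. Bath (cytosolic face), mM: 140 KCl, 2 MgCl2, 0.1 Mg-ATP, 10 HEPES pH 7.3, 3 EGTA, CaCl2 to 500 nM. Pipette, mM: 120 NaCl, 20 KCl, 2 MgCl2, 1 CaCl2, 10 HEPES pH 7.4. […] NPo normalised to control patches; mean ± SEM.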

[3] = system: posterior cerebral arteries with intact endothelium; assay type: cell-based, rat; settings: control PCAs with intact endothelium, without S1.5
[4] = system: endothelium-denuded posterior cerebral arteries; assay type: cell-based, rat; settings: paxilline 1 µM; endothelium-denuded control PCAs without S1.5
[5] = biological target: T1, PKG Iα (Bos taurus, UniProt P00516); experiment: PKG Iα kinase activation, γ32P-ATP incorporation assay with W15 substrate; assay type: biochemical; settings: for activation of PKG Iα (in words): absence of cGMP, 15 min pre-incubation at 30°C
T1 sequence (P00516 1-671): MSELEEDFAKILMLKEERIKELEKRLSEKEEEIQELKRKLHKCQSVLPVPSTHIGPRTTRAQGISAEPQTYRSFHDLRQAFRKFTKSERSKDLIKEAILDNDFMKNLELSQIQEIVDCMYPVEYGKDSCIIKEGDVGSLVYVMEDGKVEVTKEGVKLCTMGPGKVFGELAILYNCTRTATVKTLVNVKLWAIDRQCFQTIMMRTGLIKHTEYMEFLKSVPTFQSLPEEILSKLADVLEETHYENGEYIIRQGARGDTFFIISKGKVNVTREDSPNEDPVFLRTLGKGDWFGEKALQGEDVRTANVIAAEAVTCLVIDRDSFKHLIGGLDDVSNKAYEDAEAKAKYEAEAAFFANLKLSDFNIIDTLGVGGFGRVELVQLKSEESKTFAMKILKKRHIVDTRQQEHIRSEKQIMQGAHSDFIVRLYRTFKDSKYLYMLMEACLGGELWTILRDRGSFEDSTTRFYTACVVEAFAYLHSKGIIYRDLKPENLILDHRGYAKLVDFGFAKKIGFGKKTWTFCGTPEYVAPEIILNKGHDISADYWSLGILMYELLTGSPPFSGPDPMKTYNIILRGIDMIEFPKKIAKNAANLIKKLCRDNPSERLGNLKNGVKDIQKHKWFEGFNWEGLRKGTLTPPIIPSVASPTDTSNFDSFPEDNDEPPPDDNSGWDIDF

[6] = Secondary structure by circular dichroism spectroscopy; assay type: physicochemical; settings: 10 µM peptide in 10 mM PBS pH=7.4, 22°C, 260 to 190 nm
Method in brief: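 CD spectra at 22°C in a 2 mm cuvette, with 10 µM peptide in 10 mM PBS pH 7.4. Scanned 260–190 nm at 0.5 nm intervals with 2 s integration and 100 nm/min. Ten accumulations were averaged per peptide, and output was given as mean residue ellipticity (mdeg × cm2/dmol × residue).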

[7] = biological target: cGMP-dependent protein kinase Iα (UniProt P00516)
[8] = biological target: cGMP-dependent protein kinase Iα (UniProt P00516); remark: listed apart in the source

Nc1nc2c(ncn2[C@@H]2O[C@@H]3COP(=O)(O)O[C@H]3[C@H]2O)c(=O)[nH]1 [cGMP, cyclic guanosine-3’,5’-monophosphate]
increase in activity under saturating quantities of cGMP [1]: 15 fold
change in KCa1.1 open probability (NPo) ([2]; 50 nM cGMP with recombinant PKG Iα in bath solution): no significant change
increase of KCa1.1 NPo above the control ([2]; 5 µM cGMP (saturating) with PKG Iα, p<0.002): eight

CC(C)(O)[C@H]1O[C@H]2CC[C@@]3(C)[C@@](O)(CC[C@H]4Cc5c([nH]c6ccccc56)[C@@]43C)C2=CC1=O [paxilline]
paxilline-induced constriction in control arteries [3]: 4%
additional constriction on paxilline in control arteries [4]: 5%

Ac-AEAKAKYEAEAAFFANLKLSD-NH2 [S1.11]
activation of PKG Iα (in words) [5]: complete loss of activity

Ac-ALKSENYADKVEFKDAKYEASALANEFADA-NH2 [S1.7]
activation of PKG Iα (in words) [5]: did not activate the kinase
helicity (secondary structure by CD) [6]: found to not be helical

Ac-DAEAKAKYEAEAAFFANLKLSD-NH2 [S1.10]
EC50 [5]: 45 ± 4 µM

Ac-DVSNKAYEDAEAKAKYEAEAA-NH2 [S1.3]
activation of PKG Iα (in words) [5]: completely abolished kinase activity
helicity (secondary structure by CD) [6]: helicity was compromised but not completely lost

Ac-DVSNKAYEDAEAKAKYEAEAAAAANLKLSD-NH2 [S1.6]
activation of PKG Iα (in words) [5]: equivalent to removal of the entire knob
helicity (secondary structure by CD) [6]: increased degree of helicity

Ac-DVSNKAYEDAEAKAKYEAEAAFFANLK-NH2 [S1.2]
EC50 [5]: 35 ± 4 µM

Ac-DVSNKAYEDAEAKAKYEAEAAFFANLKLSD-NH2 [S1.1]
EC50 [5]: 35 ± 4 µM
activation of PKG Iα (in words) [5]: robust and cooperative activation
effect on KM for the substrate peptide W15 ([5]; control experiment (Figure S4)): did not affect the KM
increase of KCa1.1 channel activity (NPo) versus control ([2]; 100 µM peptide pre-incubated with PKG Iα, +10mV, p<0.05): 6 fold

Ac-EDAEAKAKYEAEAAFFANLKLSD-NH2 [S1.9]
EC50 [5]: 43 ± 5 µM

Ac-NKAYEDAEAKAKYEAEAAFFANLKLSD-NH2 [S1.4]
EC50 [5]: 12 ± 1 µM

Ac-NKAYEDAEAKAKYEAEAAFFANLKLSD-NH2 [S1.4]
maximal velocity of PKG Iα kinase activity with the peptide [7]: 80%

Ac-DVSNKAYEDAEAKAKYEAEAAFFANLK-NH2 [S1.2]
maximal efficacy of activation of PKG Iα kinase activity [8]: 60 % of maximum
